The source of these data is ChEMBL document CHEMBL1800069, “Structure-based design of a new series of D-glutamic acid based inhibitors of bacterial UDP-N-acetylmuramoyl-L-alanine:D-glutamate ligase (MurD)” (J Med Chem, 2011).

In brackets after ≈: the same amount, converted by molar mass. Activity calls are given as the source filed them. No cut-off for these calls is given here.

In general, IC50 refers to the concentration needed to halve the response being measured. The MIC is the lowest concentration that inhibits growth of the organism.

Assay [1] concerns Escherichia coli. Kind of assay: Antibacterial activity against Escherichia coli ATCC 25922 after 18 to 24 hrs by CLSI method. The assay is classed as functional, organism-based.
The next assay has as its system Staphylococcus aureus. Kind of assay: Antibacterial activity against Staphylococcus aureus ATCC 29213 after 18 to 24 hrs by CLSI method. The assay is classed as functional.
A further assay concerns Pseudomonas aeruginosa. Kind of assay: Antibacterial activity against Pseudomonas aeruginosa ATCC 27853 after 18 to 24 hrs by CLSI method. In kind it is functional, organism-based.
The test system of the next assay is Enterococcus faecalis. In words: Antibacterial activity against Enterococcus faecalis ATCC 29212 after 18 to 24 hrs by CLSI method. In kind it is functional.
Assay [2] can be described thus: Inhibition of Escherichia coli MurD ligase catalyzed addition of D-Glu to UDP-MurNAc-L-Ala after 15 mins by colorimetric analysis. A digest of the protocol: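 Malachite green colorimetric detection of orthophosphate released by E. coli MurD ligase, with 0.01% Triton X-100 present to avoid aggregate-based nonspecific inhibition. IC50 is taken as the inhibitor concentration that leaves 50% residual enzyme activity.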

The subject of assay [3] is Escherichia coli. Kind of assay: Inhibition of Escherichia coli MurD ligase catalyzed addition of D-Glu to UDP-MurNAc-L-Ala assessed as residual activity at 500 uM after 15 mins by colorimetric analysis. A digest of the protocol: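 E. coli MurD activity read by malachite green detection of released orthophosphate, with 0.01% Triton X-100 present. Residual activity (%) measured with 500 μM test compound. Values are the mean of two independent experiments, with standard deviations within ±10% of the mean.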

Regarding `COC(=O)CCC(=O)N(Cc1cccc(C(=O)N[C@H](CCC(=O)OC)C(=O)OC)c1)c1ccc(/C=C2\SC(=S)NC2=O)cc1`, the result in the assay with Escherichia coli [1], in the assay on Staphylococcus aureus, in the assay on Pseudomonas aeruginosa and in the assay on Enterococcus faecalis was inactive.

In turn, `O=C(O)CCC(=O)N(Cc1cccc(C(=O)N[C@H](CCC(=O)O)C(=O)O)c1)c1ccc(/C=C2\SC(=S)NC2=O)cc1` had an IC50 in assay [2] of 7 µM. Also, the result with Escherichia coli [1] and with Pseudomonas aeruginosa was inactive. The minimum inhibitory concentration (MIC) against Staphylococcus aureus and with Enterococcus faecalis was 128 µg/mL (≈ 213 µM) throughout.

Consider `O=C(O)CC[C@@H](NC(=O)c1ccc2ccn(Cc3ccc(OCC(=O)O)cc3)c2c1)C(=O)O`, for which the Activity in the assay with Escherichia coli [3] is 94%.

For the molecule `O=C(O)CC[C@@H](NC(=O)c1cccc(CNc2ccc(/C=C3\NC(=O)NC3=O)cc2)c1)C(=O)O`, in the assay with Escherichia coli [3], the Activity was 99%.

The molecule `O=C(O)CC[C@@H](NC(=O)c1cccc(CN(C(=O)CC(=O)O)c2ccc(/C=C3\SC(=S)NC3=O)cc2)c1)C(=O)O` yielded an IC50 in assay [2] of 3 µM. The result with Escherichia coli [1] and in the assay on Pseudomonas aeruginosa was inactive. In addition, the MIC against Enterococcus faecalis stood at 128 µg/mL (≈ 219 µM).

On to `O=C(O)CC[C@@H](NC(=O)c1cccc(CNc2cccc(OCC(=O)O)c2)c1)C(=O)O`, for which the Activity in the assay with Escherichia coli [3] was 89%.

On to `O=C(O)CC[C@@H](NC(=O)c1ccc(NCc2ccc(/C=C3\SC(=O)NC3=O)cc2)cc1)C(=O)O`, for which the Activity in the assay with Escherichia coli [3] came out at 88%.

In turn, `O=C(O)CC[C@@H](NC(=O)c1cccc(CN(C(=O)C(=O)O)c2ccc(/C=C3\SC(=O)NC3=O)cc2)c1)C(=O)O` gave an IC50 in assay [2] of 40 µM.

For the molecule `O=C(O)CCC(=O)N(Cc1cccc(C(=O)N[C@H](CCC(=O)O)C(=O)O)c1)c1ccc(/C=C2\SC(=O)NC2=O)cc1`, half-maximal inhibition in assay [2] (IC50) was put at 105 µM.

With `N=C1NC(=O)/C(=C/c2ccc(NCc3cccc(C(=O)N[C@H](CCC(=O)O)C(=O)O)c3)cc2)S1`, in the assay with Escherichia coli [3], the Activity is 85%.

Turning to `O=C(O)/C=C/c1ccc(NCc2cccc(C(=O)N[C@H](CCC(=O)O)C(=O)O)c2)cc1`, the Activity in the assay with Escherichia coli [3] is 96%.

`O=C(O)CC[C@@H](NC(=O)c1cccc(CN(C(=O)C(=O)O)c2ccc(/C=C3\SC(=S)NC3=O)cc2)c1)C(=O)O` had an IC50 in assay [2] of 5 µM.

`O=C(O)CC[C@@H](NC(=O)c1cc(CNc2ccc(/C=C3\SC(=S)NC3=O)cc2)ccc1F)C(=O)O` returned an IC50 in assay [2] of 253 µM.

For the molecule `COC(=O)CC[C@@H](NC(=O)c1cccc(CN(C(=O)CC(=O)OC)c2ccc(/C=C3\SC(=S)NC3=O)cc2)c1)C(=O)OC`, the result in the assay on Escherichia coli [1], in the assay with Staphylococcus aureus, in the assay on Pseudomonas aeruginosa and in the assay with Enterococcus faecalis was inactive.

In turn, `O=C(O)CC[C@@H](NC(=O)c1cccc(CN(C(=O)CC(=O)O)c2ccc(/C=C3\SC(=O)NC3=O)cc2)c1)C(=O)O` returned an IC50 in assay [2] of 15 µM.

With `O=C(O)CC[C@@H](NC(=O)c1cc(CNc2ccc(/C=C3\SC(=S)NC3=O)cc2)ccc1O)C(=O)O`, half-maximal inhibition in assay [2] (IC50) required 124 µM.

As for `O=C(O)CC[C@@H](NC(=O)c1cc(CNc2ccc(/C=C3\SC(=O)NC3=O)cc2)ccc1F)C(=O)O`, the Activity in the assay with Escherichia coli [3] was 71%.

Regarding `O=C(O)CC[C@@H](NC(=O)c1cccc(CNc2ccc(OCC(=O)O)cc2)c1)C(=O)O`, the Activity with Escherichia coli [3] turned out to be 87%.
